Assay results collected from several papers.
Each line is one published result; the experiments were not run side by side.
CDKL1: Cyclin-dependent kinase-like 1 (CDKL1, Homo sapiens, UniProt Q00532)
MAP3K11: Mitogen-activated protein kinase kinase kinase 11 (MAP3K11, Homo sapiens, UniProt Q16584)
ULK1: Serine/threonine-protein kinase ULK1 (ULK1, Homo sapiens, UniProt O75385)

Nc1ncnc2occ(-c3ccc(NC(=O)Nc4cc(C(F)(F)F)ccc4F)cc3)c12  remaining signal (Myosin-IIIa (MYO3A, Homo sapiens, UniProt Q8NEV4); cell-free assay; 20 µM): 0.05%
O=S1(=O)O[C@@H]2[C@H](O)[C@@H](O)[C@H](O)[C@@H](CO)[C@@H]2O1  kinact/KI (Lysosomal alpha-glucosidase (GAA, Homo sapiens, UniProt P10253); enzyme activity, inhibitor; pH 4.8): 1070 M⁻¹ s⁻¹
CC1(C)NC(=O)c2[nH]c3c(Cl)c(Cl)ccc3c2C1C#N (centres unmarked)  ΔTm (CDKL1; thermal stability, DSF; 10 µM): 0 °C
Cc1cnc(NC2CCOCC2)nc1-n1cnc(C(=O)NC(CN)c2cc(F)cc(Cl)c2)c1 (centres unmarked)  remaining activity (Mitogen-activated protein kinase 1 (Mapk1, Mus musculus, UniProt P63085); enzyme activity, inhibitor, radiometric; 1 µM): 1%
Cc1cc(NC(=O)c2cccc3cc(-c4cccc5[nH]nc(N)c45)ccc23)ccc1F  activity vs control (Hepatocyte growth factor receptor (MET, Homo sapiens, UniProt P08581, D1228H); enzyme activity, inhibitor; 0.1 µM): 145%
Cn1c2c(c3ccc(Cl)c(Cl)c31)C(C#N)C(C)(C)NC2=O (centres unmarked)  ΔTm (CDKL1; thermal stability, DSF; 10 µM): 0 °C
Cc1ccc(NC(=O)c2ccc(C)c(C(F)(F)F)c2)cc1C#Cc1nn(C2CCC(O)CC2)c2ncnc(N)c12 (centres unmarked)  remaining signal (Hepatocyte growth factor receptor (MET, Homo sapiens, UniProt P08581); cell-free assay; 10 µM): 133%
NS(=O)(=O)c1ccc(CNc2ccnc(Nc3cccc(CN4CCOCC4)c3)n2)cc1  remaining activity (MAP3K11; enzyme activity, inhibitor, radiometric; 1 µM): 95%
CCN1CCN(Cc2ccc(NC(=O)c3ccc(C)c(Oc4ccnc5[nH]ccc45)c3)cc2C(F)(F)F)CC1  inhibition (Eukaryotic elongation factor 2 kinase (EEF2K, Homo sapiens, UniProt O00418); target engagement in cells, inhibitor, chemoproteomics; Huh-7; 10 µM): -20.2%
NS(=O)(=O)c1ccc(CNc2nc(Nc3cccc(NC(=O)N4CCCC4)c3)ncc2C2CC2)cc1  remaining activity (MAP3K11; enzyme activity, inhibitor, radiometric; 1 µM): 72%
CCN1CCC2(CC1)NC(=O)c1c(c3ccc(Cl)c(Cl)c3n1C)C2C#N (racemic)  ΔTm (CDKL1; thermal stability, DSF; 10 µM): -0.1 °C
Cc1nn(CC(F)(F)F)cc1Nc1ncc(C2CC2)c(NCCc2c[nH]cn2)n1  remaining activity (ULK1; enzyme activity, inhibitor, radiometric; 1 µM): 78%
Cn1c2c(c3ccc(Cl)c(Cl)c31)C(C#N)C1(CCCC1)NC2=O (centres unmarked)  ΔTm (CDKL1; thermal stability, DSF; 10 µM): 0 °C
Cc1nn(CC(F)(F)F)cc1Nc1ncc(Br)c(NCCc2cnc[nH]2)n1  remaining activity (ULK1; enzyme activity, inhibitor, radiometric; 1 µM): 20%
Cn1c2c(c3ccc(Cl)c(Cl)c31)C(C#N)C1(CCOCC1)NC2=O (centres unmarked)  ΔTm (CDKL1; thermal stability, DSF; 10 µM): -0.1 °C
c1cc(CN2CCOCC2)cc(Nc2ncc(C3CC3)c(NCCc3c[nH]cn3)n2)c1  remaining activity (MAP3K11; enzyme activity, inhibitor, radiometric; 1 µM): 27%
FC(F)(F)Oc1cccc(-c2cnc3ccc(-c4ccncc4)nn23)c1  activity vs control (Mitogen-activated protein kinase kinase kinase 1 (MAP3K1, Homo sapiens, UniProt Q13233); enzyme activity, inhibitor, radiometric; 5 µM): 94%
